Experimental findings from ChEMBL document CHEMBL3997850 (ACS Med Chem Lett, 2017) are described below.

The subject of data set [1] is Liver. Description: Intrinsic clearance in rat hepatic S9 fraction at 5 uM in presence of UDPGA/NADPH measured over 30 mins by LC/MS analysis. As to conditions: s9, 0.5 h. The class given is ADME, tissue-based. Put shortly:
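Rat hepatic S9 (2 mg/mL protein) with compound 5 µM, 50 mM Tris-HCl pH 7.5, 8 mM MgCl2, 2 mM NADPH, 2 mM UDPGA, 12.7 µM alamethicin, 37 °C. Reaction started with S9. Aliquots taken over 0–30 min, quenched with acetonitrile, analyzed by LC/MS.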

Data set [2] concerns Liver. As to the kind of experiment: Intrinsic clearance in rat hepatic S9 fraction at 5 uM in presence of UDPGA measured over 30 mins by LC/MS analysis. The class given is ADME. Conditions: s9, 0.5 h.
The target in data set [3] is T1, Indoleamine 2,3-dioxygenase 1 (Homo sapiens, UniProt P14902). Description: Inhibition of human N-terminal His-tagged IDO1 expressed in Escherichia coli using D-Trp as substrate.
T1 sequence (P14902 whole entry): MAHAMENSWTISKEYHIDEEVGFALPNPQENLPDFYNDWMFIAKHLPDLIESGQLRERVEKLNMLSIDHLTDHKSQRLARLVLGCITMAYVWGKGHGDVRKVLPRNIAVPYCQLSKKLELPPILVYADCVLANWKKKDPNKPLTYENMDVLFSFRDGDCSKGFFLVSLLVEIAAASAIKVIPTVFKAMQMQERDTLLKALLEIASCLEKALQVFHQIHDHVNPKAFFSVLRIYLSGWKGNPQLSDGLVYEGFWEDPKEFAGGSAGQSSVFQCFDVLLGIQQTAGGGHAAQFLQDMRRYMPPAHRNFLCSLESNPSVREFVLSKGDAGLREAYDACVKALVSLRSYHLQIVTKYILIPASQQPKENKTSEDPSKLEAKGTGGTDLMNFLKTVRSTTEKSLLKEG
A short description of data set [4]: Permeability across apical to basolateral side in human Caco2 cells at 50 uM after 120 mins by LC/MS analysis. The class given is ADME, cell-based. As to conditions: Caco-2, read-out: permeability. Put shortly:
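Caco-2 cells (passages 21–45) seeded at 4,000/well on PET transwell filters and used 21–26 days after seeding. Monolayers accepted at TEER ≥300 Ω·cm² and run in Hank's balanced salt solution. After 120 min incubation, receiver-side sample taken, acetonitrile-precipitated, quantified by LC/MS.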

Data set [5] addresses T1, Indoleamine 2,3-dioxygenase 1. As to the kind of experiment: Inhibition of IDO1 in IFN-gamma-stimulated human HeLa cells assessed as decrease in kynurenine levels after 48 hrs. The class given is cell-based.
The test system of a further data set is Plasma. Description: Fraction unbound in human plasma after 2 hrs by equilibrium dialysis method. The class given is ADME, cell-free. Put shortly:
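Equilibrium dialysis of human plasma (1 mL) containing compound against 1 mL 0.133 M phosphate buffer pH 7.4. Membrane cut-off 10,000 Da, teflon cells rotated at 12 rpm for 2 h at 37 °C. Recovered volumes weighed and matrix-matched 1:1. Acetonitrile precipitation, LC/MS/MS of both sides.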
A general note: Equilibrium dialysis compares concentrations on both sides of a semipermeable membrane.

Data set [6] has as its system CT26. As to the kind of experiment: Antitumor activity against mouse CT26 cells allografted in po dosed Balb/c nu/nu mouse assessed as tumor growth inhibition. The class given is functional, organism-based.
For a further data set, the system named is Mus musculus. As to the kind of experiment: In vivo inhibition of IDO1 in wild type C57BL/6 mouse assessed as reduction in kynurenine levels in plasma at 50 mg/kg, po qd after 8 hrs by LC/MS/MS analysis. The class given is functional, organism-based. Put shortly:
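Fed C57BL/6 mice given a single dose; food then removed. At various timepoints, blood taken by cardiac puncture. Plasma diluted 10-fold in water, TCA protein precipitation, then LC/MS/MS for tryptophan, kynurenine (linear 20–10,000 nM kynurenine, 200–100,000 nM tryptophan) and drug, against aqueous standards.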

In data set [7] the test system is CT26. Description: Antitumor activity against mouse CT26 cells allografted in immunocompetent Balb/c mouse assessed as reduction in tumor growth at 30 mg/kg, po measured on day 24 relative to vehicle-treated control. The class given is functional.
Data set [8] can be described thus: AUC in mouse CT26 cells allografted immunocompetent Balb/c mouse model at 30 mg/kg, po by LC/MS/MS analysis. The class given is ADME, organism-based. As to conditions: in vivo.
The nature of data set [9]: Half life in cynomolgus monkey at 10 mg/kg, po by LC/MS/MS analysis. The class given is ADME, organism-based, Macaca fascicularis. As to conditions: in vivo. Put shortly: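 Male cynomolgus monkeys given 4 mg/kg IV (5% DMAC, 40% propylene glycol in saline) or 10 mg/kg orally (0.5% methylcellulose). EDTA plasma collected pre-dose through 24 h. Acetonitrile protein precipitation, then LC/MS/MS quantification, linear 2–10000 nM. PK parameters by standard non-compartmental methods.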

A short description of data set [10]: Half life in rat at 5 mg/kg, po by LC/MS/MS analysis. The class given is ADME, organism-based. Conditions: in vivo. Put shortly: (§1)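 Male rats, 5 mg/kg IV in 10% DMAC/saline or 5 mg/kg oral in 0.5% aqueous methylcellulose. Plasma (EDTA) sampled pre-dose to 24 h. Quantified by acetonitrile precipitation and LC/MS/MS (2–10000 nM range, 0.1 mL). Non-compartmental analysis of concentration–time data.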

Another data set relates to Rattus norvegicus. Description: AUC in rat at 5 mg/kg, iv or 5 mg/kg, po by LC/MS/MS analysis. The class given is ADME, organism-based. As to conditions: in vivo. Put shortly:
as §1

Structures are written as SMILES. Activity calls are given as the source filed them. Some results are limits rather than exact numbers.

Regarding `Nc1nonc1C(=NO)Nc1ccc(F)c(Cl)c1`, the CLH in the data set with Liver [1] and with Liver [2] was above 36.7 mL/min/kg in each case.
Usually IC50 stands for the concentration that gives 50% inhibition. Take `CS(=O)(=O)NCCNc1nonc1C(=NO)Nc1ccc(F)c(Br)c1`: the IC50 is 100 nM in [3] and 16 nM in data set [5]. Besides, the Papp A→B at 2 h, 50 µM in data set [4] was 24 ×10⁻⁶ cm/s. The values for the CLH in the data set on Liver [1] and in the data set with Liver [2] were 25 mL/min/kg and 12 mL/min/kg, respectively. The Fu in the data set with Plasma is 2.4%.
In the case of `OCCNc1nonc1/C(=N/O)Nc1ccc(F)c(Br)c1`, the IC50 in data set [3] worked out at 170 nM; in data set [5], 22 nM. The Papp A→B at 2 h, 50 µM in data set [4] is 31 ×10⁻⁶ cm/s. Also, the CLH in the data set with Liver [1] and in the data set on Liver [2] was above 36.7 mL/min/kg each time. The Fu in the data set with Plasma is given as 2.3%.
With `Nc1nonc1C(=Nc1ccc(F)c(Br)c1)NO`, the IC50 in data set [3] stood at 50 nM; in data set [5], 10 nM. For the same compound, the CLH with Liver [1] was 23.3 mL/min/kg; in the data set on Liver [2], above 36.7 mL/min/kg.
Turning to `NS(=O)(=O)NCCNc1nonc1/C(=N/O)Nc1ccc(F)c(Br)c1` [EPACADOSTAT], in the data set on CT26 [6], the TGI entry was “inactive”. Moreover, the inhibition result in the data set with Mus musculus was “Active”. The Efficacy with CT26 [7] stood at 56%.
As for `CC(=O)NCCNc1nonc1/C(=N/O)Nc1ccc(F)c(Br)c1`, the IC50 in data set [3] amounted to 210 nM; in data set [5], 17 nM. In addition, in [4], the Papp A→B at 2 h, 50 µM amounted to 19 ×10⁻⁶ cm/s. Besides, the CLH with Liver [1] was found to be 33 mL/min/kg; with Liver [2], 15 mL/min/kg. For the same compound, the Fu in the data set with Plasma came to 4.4%.
As for `CCNc1nonc1/C(=N/O)Nc1ccc(F)c(Br)c1`, the IC50 in data set [3] was 180 nM; in [5] it was 35 nM. Also, the results for the CLH in the data set with Liver [1] and with Liver [2] were above 36.7 mL/min/kg and 23.3 mL/min/kg, respectively.
The matching figures for `CNc1nonc1/C(=N/O)Nc1ccc(F)c(Br)c1`: 100 nM, 14 nM, above 36.7 mL/min/kg and above 36.7 mL/min/kg.
For `NCCNc1nonc1/C(=N/O)Nc1ccc(F)c(Br)c1`, the figures for the IC50 in [3] and in data set [5] were 290 nM and 98 nM, respectively. Also, the Papp A→B at 2 h, 50 µM in data set [4] is 1.8 ×10⁻⁶ cm/s. The CLH in the data set with Liver [1] was found to be 15 mL/min/kg; in the data set with Liver [2] it was 18.3 mL/min/kg. Besides, the Fu in the data set with Plasma was 6.1%.
As usually defined, the AUC is concentration integrated over time. A word on the half-life: it is the time in which the quantity being followed falls by half. Consider `NS(=O)(=O)NCCNc1nonc1C(=NO)Nc1ccc(F)c(Cl)c1`, for which the IC50 amounted to 120 nM in data set [3] and 11 nM in [5]. In addition, the AUC was 15.1 µM·h in data set [8] and 3.3 µM·h with Rattus norvegicus. Also, the Papp A→B at 2 h, 50 µM in data set [4] was 4.3 ×10⁻⁶ cm/s. Moreover, the half-life in data set [9] is 4 h; in data set [10], 2.7 h. For the same compound, the CLH amounted to 13 mL/min/kg in the data set with Liver [1] and 8.3 mL/min/kg in the data set with Liver [2]. Also, the Efficacy in the data set with CT26 [7] stood at 13%. Further, the Fu in the data set with Plasma is listed as 3.8%.
On to `CN(C)c1nonc1/C(=N/O)Nc1ccc(F)c(Br)c1`, for which the IC50 in data set [3] and in data set [5] was above 5000 nM each time. Also, the CLH with Liver [1] and in the data set on Liver [2] was above 36.7 mL/min/kg throughout.
With `COCCNc1nonc1/C(=N/O)Nc1ccc(F)c(Br)c1`, the half-maximal inhibitory concentration (IC50) in data set [3] is 200 nM; in data set [5], 100 nM. Besides, in data set [4], the Papp A→B at 2 h, 50 µM amounted to 44 ×10⁻⁶ cm/s. For the same compound, the CLH in the data set with Liver [1] and in the data set on Liver [2] was above 36.7 mL/min/kg in each case. The compound further showed a Fu in the data set with Plasma of 0.9%.
`O/N=C(\Nc1ccc(F)c(Br)c1)c1nonc1NCc1ccccc1`: the IC50 in [3] was found to be 230 nM; in [5], 280 nM. In addition, the CLH in the data set with Liver [1] is above 36.7 mL/min/kg; in the data set on Liver [2], 35 mL/min/kg. The Fu with Plasma is below 0.5%.
